CHRM5 agonist: human M5 muscarinic receptor agonists, primary screen, CHO-K1 cells, Fluo-8 calcium fluorescence. Muscarinic acetylcholine receptor M5 (Homo sapiens), P08912. CHO-K1 hM5 cells; 0% DMSO wells, 100% maximal acetylcholine response. 0.19% of 360,000 active. activation, % at 3 µM;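 active means activation above the run's mean over test compounds plus 3 SD, cut at about 23% in these data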;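 further: signal is peak over basal fluorescence ratio across the kinetic read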
M4 ag: human M4 muscarinic receptor agonists, primary screen, CHO-K1 cells, Fluo-8 calcium fluorescence; Muscarinic acetylcholine receptor M4 (Homo sapiens), P08173; CHO-K1 hM4/Gqi5; vehicle 0%, full acetylcholine response 100%; activation, % at 3 µM; 0.14% of 360,000 active; AID 624127, 2012;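 active means activation above the run mean over all test wells plus 3 SD, cut at about 32% in these data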;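 further: peak over basal fluorescence ratio per well then scaled between controls; 0% = DMSO wells and 100% = acetylcholine at EC100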
Target sequence (P08173 whole entry, looked up): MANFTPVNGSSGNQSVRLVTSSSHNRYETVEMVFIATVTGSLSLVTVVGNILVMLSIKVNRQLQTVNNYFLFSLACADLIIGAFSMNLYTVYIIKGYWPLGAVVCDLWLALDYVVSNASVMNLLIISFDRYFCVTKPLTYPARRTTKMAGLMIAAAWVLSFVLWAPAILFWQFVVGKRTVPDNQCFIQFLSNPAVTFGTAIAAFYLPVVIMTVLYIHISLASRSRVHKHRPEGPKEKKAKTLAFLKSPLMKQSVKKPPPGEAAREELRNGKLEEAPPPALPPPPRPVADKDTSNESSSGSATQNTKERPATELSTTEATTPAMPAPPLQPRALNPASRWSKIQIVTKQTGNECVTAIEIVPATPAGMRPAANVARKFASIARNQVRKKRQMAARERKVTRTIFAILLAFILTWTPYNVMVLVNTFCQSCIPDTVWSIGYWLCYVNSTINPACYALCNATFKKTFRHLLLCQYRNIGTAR
CHRM5 antagonist: human M5 muscarinic receptor antagonists, primary screen, CHO cells, Fluo-8 calcium fluorescence | inhibition, % at 3 µM | 0.59% of 360,000 active | Muscarinic acetylcholine receptor M5 (Homo sapiens), P08912 | AID 624040, 2012 | CHO-hM5 cells, ACh EC80;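 active means inhibition above a per-plate cutoff, the mean of that plate's test compounds plus 3 SD, cut at about 27% in these data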;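 further: 0% = acetylcholine EC80 with DMSO and 100% = DMSO without agonist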
M4 antag: human M4 muscarinic receptor antagonists, primary screen, CHO cells, Fluo-8 calcium fluorescence; Muscarinic acetylcholine receptor M4 (Homo sapiens), P08173; CHO-hM4 cells, ACh EC80; inhibition, % at 3 µM; 0.73% of 360,000 active; AID 624125, 2012;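 active means inhibition above its plate's cutoff, the mean inhibition of sample wells plus 3 SD, cut at about 27% in these data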;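 further: 0% = acetylcholine EC80 with DMSO and 100% = DMSO without agonist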
CHRM4 PAM: human M4 muscarinic receptor positive allosteric modulators, primary screen, CHO-K1 cells, Fluo-8 calcium fluorescence | Muscarinic acetylcholine receptor M4 (Homo sapiens), P08173 | CHO-K1 hM4/Gqi5, ACh EC20; 0% = ACh EC20, 100% = maximal ACh | activation, % at 3 µM | 0.4% of 360,000 active | AID 624126, 2012;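 active means activation above its plate's cutoff, the mean activation of sample wells plus 3 SD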
CHRM5 PAM: human M5 muscarinic receptor positive allosteric modulators, primary screen, CHO-K1 cells, Fluo-8 calcium fluorescence; AID 624038, 2012; activation, % at 3 µM; Muscarinic acetylcholine receptor M5 (Homo sapiens), P08912; CHO-K1 hM5, ACh EC20 PAM; 0% = ACh EC20, 100% = ACh EC100; 0.3% of 360,000 active;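 active means activation above the run cutoff, the mean activation of all test compounds plus 3 SD, cut at about 18% in these data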
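Assay system – human M5 receptor in CHO-K1 cells · Read-out – % activation, ACh-normalized · Technique – Fluo-8 calcium fluorescence · Dosing – single-point, 3 µM nominal · Incubation – Fluo-8 loading 80 min at 37 °C plus 30 min room temperature · Repeats – singlicate, one well per test compound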
* hit, by the source's call. Only some compounds are listed: those with a hit (about 1.8% of all), similar ones and a draw of the others.

SMILES | CHRM5 agonist | M4 ag | CHRM5 antagonist | M4 antag | CHRM4 PAM | CHRM5 PAM
O=C(Nc1ccccc1-c1ccccc1)NC1CC2CCCC(C1)N2CCc1ccccc1 (configuration not stated) | -10 | 0 | 15 | 29* | -17 | -18
Cc1cccc(CN2CCN([C@@H]3CS(=O)(=O)N[C@H]3COCc3ccccc3)CC2)c1 | -2 | 3 | 10 | -10 | -1 | -11
COc1ccc(N/C=C(\C#N)c2nc3ccccc3n2C)c(OC)c1 | -2 | 7 | 11 | 28* | -15 | -10
Cn1nc(C(C)(C)C)cc1C(=O)N1CCCCC1c1cc(C(=O)Nc2ccccc2Cl)no1 (configuration not stated) | -1 | 6 | 7 | -9 | -4 | -5
Cc1ccc(NC(=O)CCNC(=O)c2ccco2)cc1 | -1 | 1 | 1 | 3 | 19 | 13
O=C(NC1CCN(Cc2ccccc2)CC1)C1COc2ccccc2O1 (configuration not stated) | -13 | 2 | 64* | 18 | -14 | -43
O=C(NCCN1CCC(n2c(=O)[nH]c3ccccc32)CC1)c1ccccc1C(F)(F)F | 5 | 6 | 4 | 5 | -1 | -14
Cc1cc(C)nc(/N=C(\N)Nc2ccc(SC(F)F)cc2)n1 | 35* | 96* | 15 | 55* | -64 | -37
O=C(NCc1ccc(F)cc1)c1cccc2c1C(=O)c1ccc(N3CCC(Cc4ccccc4)CC3)cc1S2(=O)=O | 2 | 1 | 5 | 4 | 1 | 5
CCC(NC(=O)CCCc1ccccc1)c1ccccc1 (configuration not stated) | -5 | 0 | 6 | 6 | -1 | -4
CCOc1ccc(NC(=O)C2CCC(C)(C(=O)O)C2(C)C)cc1 (configuration not stated) | 0 | 1 | 2 | 2 | 2 | -4
COc1ccc(C2c3c(ncn(CCCO)c3=N)Oc3ccc4ccccc4c32)cc1OC (configuration not stated) | -2 | 1 | -4 | 1 | 11* | 7
O=C(N/N=C\c1c(O)ccc2ccccc12)c1cncc(Br)c1 | 67* | 38* | -6 | -6 | -7 | -10
CC1(C(=O)NCc2cccc(Cl)c2)Cc2c(-c3ccc4c(c3)OCO4)ccnc2O1 (configuration not stated) | -3 | 0 | 0 | -8 | -3 | -1
Cc1ccc(OCC(=O)OCC(=O)Nc2sccc2C(N)=O)cc1C | 10 | 16 | 32* | 23 | -11 | -18
CC(C(O)C12CC3CC(CC(C3)C1)C2)N1CCCCC1 (configuration not stated) | -11 | 0 | 6 | 40* | -19 | -1
COCCNC(=O)CN(C(=O)c1ccc(N2CCCC2)nc1)c1ccc(F)c(Cl)c1 | 7 | 0 | -10 | -7 | 6 | 22*
CCCCn1c(N)c(N(CCOC)C(=O)C2CCN(S(=O)(=O)c3ccc(C)cc3)CC2)c(=O)[nH]c1=O | -5 | 0 | 1 | -10 | 7 | 4
CCn1nnnc1SCC(=O)NCc1cccs1 | -5 | 0 | -3 | 3 | 0 | 18*
CCN1C(=O)/C(=C/c2ccc(N3CCCC3)cc2)NC1=S | 97* | 58* | 59* | 37* | -17 | -21
Cc1c(C(=O)O)sc(=S)n1-c1ccccc1 | 0 | 2 | 11 | -5 | 20* | -1
COc1ccc(C(C)(O)c2nc(-c3ccc4ccccc4c3)cs2)cc1 (configuration not stated) | 0 | 3 | 2 | -6 | 1 | 0
Cc1c(C(=O)NCc2ccccc2)oc2ccc(S(=O)(=O)N3CCC4(CC3)OCCO4)cc12 | 5 | 10 | 11 | 12 | -8 | -14
O=C(Nc1cccc(Br)c1)Oc1cccc2cccnc12 | 9 | 14 | 34* | 17 | -10 | -21
COc1cc2c(cc1Cl)/C(=C\CCN(C)C)c1ccccc1S2 | -4 | 8 | 25 | 33* | -35 | -18
SMILES | CHRM5 agonist | M4 ag | CHRM5 antagonist | M4 antag | CHRM4 PAM | CHRM5 PAM
CC1(c2ccc(OC(F)F)cc2)NC(=O)N(/N=C/c2c(O)ccc3ccccc23)C1=O (configuration not stated) | 0 | 1 | 2 | 8 | 20* | 0
Cc1csc(=O)n1CC(=O)Nc1ccc(Cl)c(Cl)c1 | 0 | 3 | 8 | 8 | -7 | -7
CCc1nnc(NC(=O)CSc2nnc3nc(C)cc(C)n23)s1 | -3 | 2 | 10 | -21 | 18* | 0
COCCNC(=O)C1(C)CCN(Cc2cccc(Oc3ccccc3)c2)C1 (configuration not stated) | -2 | 1 | 6 | 4 | -5 | -4
O=C(NC(=S)N1CCCC1)c1ccc(Cl)cc1Cl | -1 | 0 | -2 | 0 | -5 | -1
CC(=O)C1=C(C)NC(SCC(=O)c2ccc(F)cc2)=C(C#N)C1c1ccco1 (configuration not stated) | 0 | 12 | 8 | -3 | 18* | -6
COc1ccc(-c2cc(C(=O)NCc3ccc(F)cc3)[nH]n2)c(C)c1 | -1 | 1 | 5 | 2 | -2 | 0
COCCN(CCOC)Cc1cc(=O)oc2ccccc12 | 1 | 0 | -2 | -1 | -4 | 3
C=CCC1(CC=C)CCCN1C(=O)c1cc(COc2ccc(F)c(F)c2)on1 | -6 | 6 | 8 | 19 | -9 | -8
Cc1ccc(-n2nnnc2CNC(=O)c2ccc(Br)o2)cc1C | -5 | 1 | 5 | -1 | 1 | 3
CC(=O)Nc1ccc(Nc2ccccc2)cc1 | 1 | 2 | -2 | -4 | 15 | 3
O=C(Nc1cccc([N+](=O)[O-])c1)NC1CCCCCCC1 | 8 | 15 | 29* | 6 | -13 | -16
Cc1cccc2c1NC(=O)/C2=C\C(=O)c1cccs1 | 13 | 2 | 8 | -5 | -9 | 5
CCc1c(-c2cccc(OC)c2)ncn1Cc1cccc(-c2ccccc2)c1 | -2 | 13 | 15 | 34* | -14 | -15
O=C(Nc1ccccc1F)c1ccc2sc([C@@H]3O[C@H](CO)[C@H](O)[C@H](O)[C@H]3O)nc2c1 | -1 | 0 | -1 | -10 | 12 | -2
Cc1sc(NC(=S)NC(=O)c2ccco2)c(C(N)=O)c1C | 1 | 13 | 31* | 1 | -6 | -19

Assay outcomes as filed in PubChem BioAssay.
